Reference: ChEMBL document CHEMBL1781963, “Discovery of novel hepatoselective HMG-CoA reductase inhibitors for treating hypercholesterolemia: a bench-to-bedside case study on tissue selective drug distribution” (Bioorg Med Chem Lett, 2011)
One block for each compound: values may come before it.

Legend:
[1] = Cmax in human plasma at 10 mg administered qd for 14 days; assay type: ADME, organism-based; parameters: dose 10 mg
Homo sapiens [2] = assay: Inhibition of HMG-CoA reductase in human assessed as decrease in AUC (0 to 24 hrs) of mevalonate level in plasma at 10 mg administered qd for 14 days relative to control; assay type: functional
Homo sapiens [3] = assay: Inhibition of HMG-CoA reductase in human assessed as decrease in LDL-cholesterol level in plasma at 10 mg administered qd for 14 days relative to control; assay type: functional
Plasma [4] = assay: fAUC (0 to infinity) in human plasma at 10 mg administered as single dose; assay type: ADME, cell-free
Method in brief: (§1)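 Phase 1 single ascending oral dose in healthy volunteers, with N per dose group. Total plasma Cmax and AUC(0-∞) were measured. Free-drug exposures were derived from these using plasma protein binding (human plasma fu measured at 0.5 μg/mL).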

Homo sapiens [5] = assay: Inhibition of HMG-CoA reductase in human assessed as decrease in AUC (0 to 72 hrs) of mevalonate level in plasma at 10 mg administered as single dose relative to control; assay type: functional
[6] = Cmax in human plasma at 240 mg administered as single dose; assay type: ADME, organism-based; parameters: dose 240 mg
Method in brief: (§2)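 Phase 1 single ascending oral dose in healthy volunteers, about 5–6 subjects per dose. Total plasma drug Cmax and AUC(0-∞) were measured. Free-drug exposures were derived using plasma protein binding.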

Plasma [7] = assay: fCmax in human plasma at 120 mg administered as single dose; assay type: ADME, cell-free; method in brief: as §1
Plasma [8] = assay: fCmax in human plasma at 240 mg administered as single dose; assay type: ADME, cell-free; method in brief: as §1
Plasma [9] = assay: fCmax in human plasma at 10 mg administered as single dose; assay type: ADME, cell-free; method in brief: as §1
[10] = AUC (0 to infinity) in human plasma at 320 mg administered as single dose; assay type: ADME, cell-free; parameters: dose 320 mg, time infinity; method in brief: as §2
Hepatocyte = assay: Inhibition of cholesterol synthesis in rat hepatocytes assessed as reduction of [14C]-cholesterol level using [14C]-acetic acid preincubated for 4 hrs before addition of [14C]-acetic acid by liquid scintillation counting; assay type: functional, cell-based
Method in brief: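 Cholesterol synthesis inhibition measured in rat hepatocytes and rat myocyte cell line, giving IC50 for each. Mean ± SEM of n ≥ 2 independent determinations.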

[11] = AUC (0 to infinity) in human plasma at 120 mg administered as single dose; assay type: ADME, cell-free; parameters: dose 120 mg, time infinity; method in brief: as §2
[12] = Cmax in human plasma at 10 mg administered as single dose; assay type: ADME, organism-based; parameters: dose 10 mg; method in brief: as §2
Homo sapiens [13] = assay: Inhibition of HMG-CoA reductase in human assessed as decrease in AUC (0 to 24 hrs) of mevalonate level in plasma at 120 mg administered as single dose relative to control; assay type: functional
Homo sapiens [14] = assay: Inhibition of HMG-CoA reductase in human assessed as decrease in AUC (0 to 24 hrs) of mevalonate level in plasma at 240 mg administered as single dose relative to control; assay type: functional
[15] = Terminal half life in human plasma at 240 mg administered as single dose; assay type: ADME, cell-free; conditions: read-out: beta t1/2 (converted)
Plasma [16] = assay: fCmax in human plasma at 3 mg administered as single dose; assay type: ADME, cell-free; method in brief: as §1
[17] = Cmax in human plasma at 120 mg administered as single dose; assay type: ADME, organism-based; parameters: dose 120 mg; method in brief: as §2
Plasma [18] = assay: fAUC (0 to infinity) in human plasma at 320 mg administered as single dose; assay type: ADME, cell-free; method in brief: as §1
[19] = Cmax in human plasma at 320 mg administered as single dose; assay type: ADME, organism-based; parameters: dose 320 mg; method in brief: as §2
Rattus norvegicus = assay: Inhibition of HMG-CoA reductase in Sprague-Dawley rat assessed as reduction of mevalonate level in plasma at 10 mg/kg, po administered as single dose after 24 hrs relative to control; assay type: functional
[20] = Cmax in human plasma at 3 mg administered as single dose; assay type: ADME, organism-based; parameters: dose 3 mg; method in brief: as §2
Plasma [21] = assay: fAUC (0 to infinity) in human plasma at 120 mg administered as single dose; assay type: ADME, cell-free; method in brief: as §1
[22] = Terminal half life in human plasma at 120 mg administered as single dose; assay type: ADME, cell-free; conditions: read-out: beta t1/2 (converted)
[23] = AUC (0 to infinity) in human plasma at 20 mg administered as single dose; assay type: ADME, cell-free; parameters: dose 20 mg, time infinity; method in brief: as §2
Liver = assay: Ratio of fAUC (0 to 24 hrs) in liver to plasma in Sprague-Dawley rat at 25 mg/kg, po; assay type: ADME, organism-based; parameters: dose 25 mg/kg, route oral; conditions: other tissue
Method in brief: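 Sprague-Dawley rats given a single oral dose (10 or 25 mg/kg). Free drug measured in liver and plasma at 0, 0.5, 1, 2, 3, 4, 7 and 24 h, n = 3/time point.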

[24] = Cmax in human plasma at 1 mg administered as single dose; assay type: ADME, organism-based; parameters: dose 1 mg; method in brief: as §2
Plasma [25] = assay: fAUC (0 to infinity) in human plasma at 1 mg administered as single dose; assay type: ADME, cell-free
Homo sapiens [26] = assay: Inhibition of HMG-CoA reductase in human assessed as decrease in AUC (0 to 72 hrs) of mevalonate level in plasma at 5 mg administered as single dose relative to control; assay type: functional
[27] = Terminal half life in human plasma at 1 mg administered as single dose; assay type: ADME, cell-free; conditions: read-out: beta t1/2 (converted)
[28] = AUC (0 to infinity) in human plasma at 1 mg administered as single dose; assay type: ADME, cell-free; parameters: dose 1 mg, time infinity; method in brief: as §2
Homo sapiens [29] = assay: Inhibition of HMG-CoA reductase in human assessed as decrease in AUC (0 to 72 hrs) of mevalonate level in plasma at 80 mg administered as single dose relative to control; assay type: functional
[30] = AUC (0 to infinity) in human plasma at 160 mg administered as single dose; assay type: ADME, cell-free; parameters: dose 160 mg, time infinity; method in brief: as §2
[31] = Cmax in human plasma at 5 mg administered as single dose; assay type: ADME, organism-based; parameters: dose 5 mg; method in brief: as §2
Homo sapiens [32] = assay: Inhibition of HMG-CoA reductase in human assessed as decrease in AUC (0 to 24 hrs) of mevalonate level in plasma at 5 mg administered as single dose relative to control; assay type: functional
Plasma [33] = assay: fAUC (0 to infinity) in human plasma at 160 mg administered as single dose; assay type: ADME, cell-free; method in brief: as §1
Homo sapiens [34] = assay: Inhibition of HMG-CoA reductase in human assessed as decrease in AUC (0 to 72 hrs) of mevalonate level in plasma at 1 mg administered as single dose relative to control; assay type: functional
Homo sapiens [35] = assay: Inhibition of HMG-CoA reductase in human assessed as decrease in AUC (0 to 72 hrs) of mevalonate level in plasma at 160 mg administered as single dose relative to control; assay type: functional
Plasma [36] = assay: fCmax in human plasma at 5 mg administered as single dose; assay type: ADME, cell-free; method in brief: as §1
[37] = Cmax in human plasma at 160 mg administered as single dose; assay type: ADME, organism-based; parameters: dose 160 mg; method in brief: as §2
[38] = Terminal half life in human plasma at 80 mg administered as single dose; assay type: ADME, cell-free; conditions: read-out: beta t1/2 (converted)
Plasma [39] = assay: fCmax in human plasma at 20 mg administered as single dose; assay type: ADME, cell-free; method in brief: as §1
Plasma [40] = assay: fCmax in human plasma at 80 mg administered as single dose; assay type: ADME, cell-free; method in brief: as §1
Homo sapiens [41] = assay: Inhibition of HMG-CoA reductase in human assessed as decrease in AUC (0 to 24 hrs) of mevalonate level in plasma at 20 mg administered as single dose relative to control; assay type: functional
Homo sapiens [42] = assay: Inhibition of HMG-CoA reductase in human assessed as decrease in AUC (0 to 24 hrs) of mevalonate level in plasma at 160 mg administered as single dose relative to control; assay type: functional
[43] = Cmax in human plasma at 80 mg administered as single dose; assay type: ADME, organism-based; parameters: dose 80 mg; method in brief: as §2

Cmax [1]: 4.58 ng/mL
SMILES: CC(C)c1nc(N(C)S(C)(=O)=O)nc(-c2ccc(F)cc2)c1/C=C/[C@@H](O)C[C@@H](O)CC(=O)O [ROSUVASTATIN]
inhibition (INH) (Homo sapiens [2]): 29.9%
inhibition (INH) (Homo sapiens [3]): 41.3%

fAUC (Plasma [4]): 0.786 ng·h/mL
Cmax [6]: 9.27 ng/mL
fCmax (Plasma [7]): 0.96 ng/mL
fCmax (Plasma [8]): 2.69 ng/mL
fCmax (Plasma [9]): 0.1 ng/mL
AUC(0-inf) [10]: 36 ng·h/mL
AUC(0-inf) [11]: 12.5 ng·h/mL
Cmax [12]: 0.355 ng/mL
half-life [15]: 4.06 h
fCmax (Plasma [16]): 0.016 ng/mL
Cmax [17]: 3.31 ng/mL
fAUC (Plasma [18]): 10.4 ng·h/mL
Cmax [19]: 44.1 ng/mL
Cmax [20]: 0.0552 ng/mL
fAUC (Plasma [21]): 3.63 ng·h/mL
half-life [22]: 3.07 h
SMILES: O=C([O-])C[C@H](O)C[C@H](O)CCn1c(-c2ccc(F)cc2)nc(C(=O)NCc2cccc(F)c2)c1C1CC1.[Na+]
inhibition (INH) (Homo sapiens [5]): -13%
IC50 (Hepatocyte): 0.1 nM
inhibition (INH) (Homo sapiens [13]): -46%
inhibition (INH) (Homo sapiens [14]): -56%
inhibition in vivo at 10 mg/kg (Rattus norvegicus): 47%

AUC(0-inf) [23]: 1930 ng·h/mL
Ratio (Liver): 128
Cmax [24]: 33.5 ng/mL
fAUC (Plasma [25]): 4 ng·h/mL
half-life [27]: 2.55 h
AUC(0-inf) [28]: 78.5 ng·h/mL
AUC(0-inf) [30]: 25000 ng·h/mL
Cmax [31]: 196 ng/mL
fAUC (Plasma [33]): 1280 ng·h/mL
fCmax (Plasma [36]): 10 ng/mL
Cmax [37]: 6810 ng/mL
half-life [38]: 6.28 h
fCmax (Plasma [39]): 37.7 ng/mL
fCmax (Plasma [40]): 228 ng/mL
Cmax [43]: 4480 ng/mL
SMILES: Cc1ccc(CNC(=O)c2nn(-c3ccc(F)cc3)c(CC[C@@H](O)C[C@@H](O)CC(=O)O)c2C(C)C)cc1
inhibition (INH) (Homo sapiens [26]): 3%
inhibition (INH) (Homo sapiens [29]): -29%
inhibition (INH) (Homo sapiens [32]): -13%
inhibition (INH) (Homo sapiens [34]): -8%
inhibition (INH) (Homo sapiens [35]): -24%
inhibition (INH) (Homo sapiens [41]): -34%
inhibition (INH) (Homo sapiens [42]): -55%
